How the values were obtained:
Rattus norvegicus [1] = test: Hypotensive activity was determined in low-sodium treated rat, dose 30 mg/kg administered orally at 5 hr; format: functional; conditions: route oral
Method in brief: (§1)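 Male CD rats, 11 weeks old, kept on a sodium-deficient diet for 3 weeks and fasted overnight, were dosed orally with aqueous solutions (5 mL/kg), water as control. Systolic pressure measured by tail cuff at the stated post-dose time. ANOVA with Duncan's test.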

Rattus norvegicus [2] = test: Percent change was determined in bradykinin depressor response in anesthetized normotensive rat, administered intravenously at dose 0.030 mg/kg; format: functional; conditions: dose 0.03 mg/kg; route intravenous
Method in brief: (§2)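 Male Charles River CD rats (380–500 g), pentobarbital Na 15 mg/kg plus barbital 220 mg/kg ip, tracheotomized, femoral artery/vein cannulated, kept at 37 °C. Control bradykinin 1 μg/kg iv depressor response, separate from angiotensin tests; drug iv in 0.9% saline (1 mL/kg, free base) 10 min later, Bk 5 min after each cumulative dose (0.0033–0.27 mg/kg). Maximum fall in arterial pressure versus control response; N = 8.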

Rattus norvegicus [3] = test: Percent decrease in angiotensin I pressor response was measured in rat, administered intravenously at dose 0.090 mg/kg; format: functional; conditions: dose 0.09 mg/kg; route intravenous
Method in brief: (§3)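 Anesthetized (pentobarbital Na 15 mg/kg + barbital 220 mg/kg ip), tracheotomized male Charles River CD rats, 380–500 g, femoral cannulas, heated board at 37 °C. Control pressor responses to angiotensin I 0.3 μg/kg then angiotensin II 0.1 μg/kg iv; drug iv in 0.9% saline (free base), AI and AII repeated at 5-min intervals, cumulative 0.01–0.81 mg/kg. Peak arterial pressure rise versus control.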

Rattus norvegicus [4] = test: Decrease in systolic blood pressure of Spontaneous Hypertensive Rats (SHR) pretreated with hydrochlorothiazide upon oral administration at 10 mm/kg; format: functional, Artery
Method in brief: (§4)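 Male SHR, 13 weeks old, given HCTZ 25 mg/kg po in 0.25% methylcellulose daily for 3 days. Drug given orally in water (5 mL/kg) 1 h after the third dose. Tail-cuff systolic pressure and pulse-count heart rate taken 1.5 h later after 20 min warming at 38 °C. ANOVA with Duncan's test; ED30 by linear regression.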

Rattus norvegicus [5] = test: Change in heart rate was determined in renal hypertensive rat, administered orally at a dose 100 mg/kg; format: functional; conditions: route oral
Method in brief: (§5)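 Renal hypertensive rats were prepared by clipping the left renal artery (0.22-mm clip) in 4-week-old male CD rats and held 6 weeks. Overnight-fasted rats were dosed orally with aqueous solution (5 mL/kg), water as control. Tail-cuff systolic pressure and heart rate measured 2 h post-dose. ANOVA with Duncan's test; ED30 by linear regression.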

Canis familiaris [6] = test: Effect on pressor response of angiotensin II in anesthetized dog, dose 0.1 mg/kg administered intravenously; format: functional, Canis lupus familiaris; conditions: route intravenous
Method in brief: (§6)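 Mongrel dogs, 7.3–15.5 kg, anesthetized with barbital/pentobarbital iv, tracheotomized and vagotomized, n = 4. Cumulative iv doses in saline (0.2 mL/kg) spaced 30 min apart. AI and AII 1 μg/kg iv challenges given after each dose; the second pre-dose set served as control.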

Rattus norvegicus [7] = test: Percent decrease in angiotensin I pressor response was measured in rat, administered intravenously at dose 0.030 mg/kg; format: functional; conditions: dose 0.03 mg/kg; route intravenous; method in brief: as §3
Rattus norvegicus [8] = test: Change in heart rate was determined in renal hypertensive rat, administered orally at a dose 3 mg/kg; format: functional; conditions: route oral; method in brief: as §5
Rattus norvegicus [9] = test: Hypotensive activity was determined in low-sodium treated rat, dose 10 mg/kg administered orally at 5 hr; format: functional; conditions: route oral; method in brief: as §1
Rattus norvegicus [10] = test: Change in heart rate was determined at a dose 30 mg/kg; format: functional; method in brief: as §4
Canis familiaris [11] = test: Effect on pressor response of angiotensin I in anesthetized dog, dose 0.3 mg/kg administered intravenously; format: functional, Canis lupus familiaris; conditions: route intravenous; method in brief: as §6
Canis familiaris [12] = test: Effect on pressor response of angiotensin II in conscious dog at 60-65 min, dose 0.5 mg/kg administered orally; format: functional, Canis lupus familiaris; conditions: route oral
Method in brief: (§7)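 Conscious fasted mongrel dogs of both sexes, 6.8–15.3 kg, with femoral cannulas. Drug given orally in 0.25% methylcellulose with 3% glycerin (2 mL/kg), n = 4 per dose. AI 0.3, AII 0.1 and NE 1 μg/kg iv challenges. The second pre-dose set served as control; response measured at 60–65 min post-dose.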

Canis familiaris [13] = test: Effect on pressor response of angiotensin II in conscious dog at 60-65 min, dose 1 mg/kg administered orally; format: functional, Canis lupus familiaris; conditions: route oral; method in brief: as §7
Rattus norvegicus [14] = test: Change in heart rate was determined at a dose 3 mg/kg; format: functional; method in brief: as §4
[15] = Half life was determined; format: ADME; conditions: rat
Method in brief: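 Rats anesthetized with pentobarbital/barbital received a single iv dose, 0.2 or 0.08 mg/kg. AI 0.3 μg/kg iv given at 5 min, then every 10 min for 210 min. Half-life = time for the AI pressor response to fall to 50% of its peak inhibition.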

Rattus norvegicus [16] = test: Percent decrease in angiotensin I pressor response was measured in rat, administered intravenously at dose 0.81 mg/kg; format: functional; conditions: route intravenous; method in brief: as §3
Rattus norvegicus [17] = test: Activity against the bradykinin Response in anesthetized normotensive rat, administered intravenously at dose 0.0033 mg/kg; format: functional; conditions: route intravenous
Method in brief: (§8)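 Anesthetized (pentobarbital/barbital ip) male Charles River CD rats, 380–500 g, kept at 37 °C. Femoral artery blood pressure recorded. Control depressor response to bradykinin 1 μg/kg iv, then cumulative iv drug in 0.9% saline (1 mL/kg), 0.0033–0.27 mg/kg. Bk challenge 5 min after each dose. ED50 = dose giving a 50% change from control, by linear regression; N = 8.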

Rattus norvegicus [18] = test: Percent decrease in angiotensin I pressor response was measured in rat, administered intravenously at dose 0.010 mg/kg; format: functional; conditions: dose 0.01 mg/kg; route intravenous; method in brief: as §3
Canis familiaris [19] = test: Effect on pressor response of angiotensin I in anesthetized dog, dose 0.1 mg/kg administered intravenously; format: functional, Canis lupus familiaris; conditions: route intravenous; method in brief: as §6
Rattus norvegicus [20] = test: Activity against the bradykinin Response in anesthetized normotensive rat, administered intravenously at dose 0.010 mg/kg; format: functional; conditions: dose 0.01 mg/kg; route intravenous; method in brief: as §8
Canis familiaris [21] = test: Effect on pressor response of angiotensin II in conscious dog at 60-65 min, dose 2 mg/kg administered orally; format: functional, Canis lupus familiaris; conditions: route oral; method in brief: as §7
Rattus norvegicus [22] = species on record: Rattus norvegicus; test: Effective dose was determined to increase the vasoResponse in rat; format: functional; method in brief: as §8
Rattus norvegicus [23] = test: Hypotensive activity was determined in low-sodium treated rat, dose 3 mg/kg administered orally at 5 hr; format: functional; conditions: route oral; method in brief: as §1
Rattus norvegicus [24] = test: Activity against the bradykinin Response in anesthetized normotensive rat, administered intravenously at dose 0.030 mg/kg; format: functional; conditions: dose 0.03 mg/kg; route intravenous; method in brief: as §8
Rattus norvegicus [25] = test: Effect on systolic blood pressure was determined in renal hypertensive rat, administered orally at a dose 3 mg/kg; format: functional, Artery; conditions: route oral; method in brief: as §5
Rattus norvegicus [26] = test: Percent change was determined in bradykinin depressor response in anesthetized normotensive rat, administered intravenously at dose 0.010 mg/kg; format: functional; conditions: dose 0.01 mg/kg; route intravenous; method in brief: as §2
Canis familiaris [27] = test: Effect on pressor response of angiotensin I in conscious dog at 60-65 min, dose 1 mg/kg administered orally; format: functional, Canis lupus familiaris; conditions: route oral; method in brief: as §7
Rattus norvegicus [28] = test: Effective dose to produce ACE inhibition in rat, administered intravenously; format: functional; conditions: iv
Method in brief: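 Male Charles River CD rats, 380–500 g, anesthetized with pentobarbital Na 15 mg/kg plus barbital 220 mg/kg ip, held at 37 °C. Femoral artery pressure recorded. AI 0.3 μg/kg and AII 0.1 μg/kg given iv as challenges. Cumulative iv drug in saline, 0.01–0.81 mg/kg, each dose followed by AI/AII challenges at 5-min intervals. ED50 = 50% change from control response, by linear regression.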

SMILES: CCOC(=O)[C@H](CCc1ccccc1)N[C@@H](C)C(=O)N1C(=O)CC[C@H]1C(=O)O
- Activity (Rattus norvegicus [1]): 132 mmHg
- Change (Rattus norvegicus [2]): 69%
- Decrease (Rattus norvegicus [3]): 31%
- Blood pressure (Rattus norvegicus [4]): 189 mmHg
- Heart rate (Rattus norvegicus [5]): 454 beats min-1
- Blood pressure (Canis familiaris [6]): 64 mmHg
- Decrease (Rattus norvegicus [7]): 19%
- Heart rate (Rattus norvegicus [8]): 460 beats min-1
- Activity (Rattus norvegicus [9]): 143 mmHg
- Heart rate (Rattus norvegicus [10]): 381 beats min-1
- Blood pressure (Canis familiaris [11]): 46 mmHg
- Blood pressure (Canis familiaris [12]): 48 mmHg
- Blood pressure (Canis familiaris [13]): 48 mmHg
- Heart rate (Rattus norvegicus [14]): 374 beats min-1
- half-life [15]: 2 h
- Decrease (Rattus norvegicus [16]): 92%
- Response (Rattus norvegicus [17]): -44 mmHg
- Decrease (Rattus norvegicus [18]): 6%
- Blood pressure (Canis familiaris [19]): 60 mmHg
- Response (Rattus norvegicus [20]): -58 mmHg
- Blood pressure (Canis familiaris [21]): 40 mmHg
- ED50 (Rattus norvegicus [22]): 0.012 mg/kg
- Activity (Rattus norvegicus [23]): 153 mmHg
- Response (Rattus norvegicus [24]): -61 mmHg
- Activity (Rattus norvegicus [25]): 220 mmHg
- Change (Rattus norvegicus [26]): 61%
- Blood pressure (Canis familiaris [27]): 23 mmHg
- ED50 (Rattus norvegicus [28]): 0.13 mg/kg

Source: ChEMBL document CHEMBL1122835, “Synthesis and pharmacology of the potent angiotensin-converting enzyme inhibitor N-[1(S)-(ethoxycarbonyl)-3-phenylpropyl]-(S)-alanyl-(S)-pyroglutamic acid” (J Med Chem, 1985)
